# Test results from ChEMBL document CHEMBL1154719, “Click chemistry: studies on the synthesis of novel fluorous tagged triazol-4-yl substituted quinazoline derivatives and their biological evaluation--theoretical and experimental validation” (2010).
# Tests used:
# Format in all cases: functional
# Escherichia coli = test: Antibacterial activity against Escherichia coli MTCC 443 by broth dilution method
# Method in brief: (§1)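 MIC by broth dilution in nutrient broth. Test bacteria were kept on nutrient agar slants and subcultured in Petri dishes before testing.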
# [1] = test system: Staphylococcus epidermidis; test: Antibacterial activity against Staphylococcus epidermidis MTCC 435 by broth dilution method; method in brief: as §1
# Staphylococcus aureus = test: Antibacterial activity against Staphylococcus aureus MTCC 96 by broth dilution method; method in brief: as §1
# Pseudomonas aeruginosa = test: Antibacterial activity against Pseudomonas aeruginosa MTCC 741 by broth dilution method; method in brief: as §1
# Bacillus subtilis = test: Antibacterial activity against Bacillus subtilis MTCC 441 by broth dilution method; method in brief: as §1
# Aspergillus flavus [2] = test: Antifungal activity against Aspergillus flavus MTCC 277 at 30 ug/ml after 48 hrs by agar cup diffusion method; conditions: MTCC 277, 48 h, read-out: DIZ
# Method in brief: (§2)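 Agar cup diffusion on autoclaved potato dextrose agar plates. Each plate was spread with 0.5 ml of a week-old culture, and test solutions at 30 and 100 per ml were added to cups. Plates were held at 28 °C for 48 h, and inhibition zone diameters were read in mm. Acetone served as the solvent control and amphotericin-B as the reference.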
# Candida albicans [3] = test: Antifungal activity against Candida albicans MTCC 227 at 100 ug/ml after 48 hrs by agar cup diffusion method; conditions: MTCC 227, 48 h, read-out: DIZ; method in brief: as §2
# Saccharomyces cerevisiae [4] = test: Antifungal activity against Saccharomyces cerevisiae MTCC 36 at 100 ug/ml after 48 hrs by agar cup diffusion method; conditions: MTCC 36, 48 h, read-out: DIZ; method in brief: as §2
# Aspergillus niger [5] = test: Antifungal activity against Aspergillus niger MTCC 1344 at 100 ug/ml after 48 hrs by agar cup diffusion method; conditions: MTCC 1344, 48 h, read-out: DIZ; method in brief: as §2
# Diutina rugosa = test: Antifungal activity against Candida rugosa NCIM 3462 at 100 ug/ml after 48 hrs by agar cup diffusion method; conditions: NCIM 3462, 48 h, read-out: DIZ; method in brief: as §2
# Saccharomyces cerevisiae [6] = test: Antifungal activity against Saccharomyces cerevisiae MTCC 36 at 30 ug/ml after 48 hrs by agar cup diffusion method; conditions: MTCC 36, 48 h, read-out: DIZ; method in brief: as §2
# Aspergillus niger [7] = test: Antifungal activity against Aspergillus niger MTCC 1344 at 30 ug/ml after 48 hrs by agar cup diffusion method; conditions: MTCC 1344, 48 h, read-out: DIZ; method in brief: as §2
# Candida albicans [8] = test: Antifungal activity against Candida albicans MTCC 227 at 30 ug/ml after 48 hrs by agar cup diffusion method; conditions: MTCC 227, 48 h, read-out: DIZ; method in brief: as §2
# Aspergillus flavus [9] = test: Antifungal activity against Aspergillus flavus MTCC 277 at 100 ug/ml after 48 hrs by agar cup diffusion method; conditions: MTCC 277, 48 h, read-out: DIZ; method in brief: as §2
# Rhizopus arrhizus = test: Antifungal activity against Rhizopus oryzae MTCC 262 at 100 ug/ml after 48 hrs by agar cup diffusion method; conditions: MTCC 262, 48 h, read-out: DIZ; method in brief: as §2
SMILES,MIC (Escherichia coli) [µg/mL],MIC [1] [µg/mL],MIC (Staphylococcus aureus) [µg/mL],MIC (Pseudomonas aeruginosa) [µg/mL],MIC (Bacillus subtilis) [µg/mL],zone of inhibition at 30 µg/mL (Aspergillus flavus [2]) [mm],zone of inhibition at 100 µg/mL (Candida albicans [3]) [mm],zone of inhibition at 100 µg/mL (Saccharomyces cerevisiae [4]) [mm],zone of inhibition at 100 µg/mL (Aspergillus niger [5]) [mm],zone of inhibition at 100 µg/mL (Diutina rugosa) [mm],zone of inhibition at 30 µg/mL (Saccharomyces cerevisiae [6]) [mm],zone of inhibition at 30 µg/mL (Aspergillus niger [7]) [mm],zone of inhibition at 30 µg/mL (Candida albicans [8]) [mm],zone of inhibition at 100 µg/mL (Aspergillus flavus [9]) [mm],zone of inhibition at 100 µg/mL (Rhizopus arrhizus) [mm]
CC1(C)S[C@@H]2[C@H](NC(=O)Cc3ccccc3)C(=O)N2[C@H]1C(=O)O [PENICILLIN G],6.25,3.12,6.25,12.5,1.53,,,,,,,,,,
FC(F)(F)C(F)(F)C(F)(F)C(F)(F)C(F)(F)C(F)(F)C(F)(F)C(F)(F)CCn1cc(COc2nc(-c3ccccc3)nc3ccccc23)nn1,150,150,150,75,150,7,10,10,10,10,7,7,7,10,10
C#CCOc1nc(-c2ccccc2)nc2ccccc12,150,150,150,150,150,,10,,10,,,7,7,,
FC(F)(F)c1nc(OCc2cn(CCC(F)(F)C(F)(F)C(F)(F)C(F)(F)C(F)(F)C(F)(F)C(F)(F)C(F)(F)F)nn2)c2ccccc2n1,150,150,150,150,150,,9,,9,,,,,,
O=c1c2ccccc2nc(C(F)(F)F)n1Cc1cn(CCC(F)(F)C(F)(F)C(F)(F)C(F)(F)C(F)(F)C(F)(F)C(F)(F)C(F)(F)F)nn1,75,75,75,75,75,,9,9,9,,,7,7,9,
FC(F)(F)C(F)(F)C(F)(F)C(F)(F)C(F)(F)C(F)(F)CCn1cc(COc2nc(-c3ccccc3)nc3ccccc23)nn1,75,75,75,75,150,,11,9,11,,,8,8,9,
O=c1c2ccccc2nc(-c2c(F)cccc2F)n1Cc1cn(CCC(F)(F)C(F)(F)C(F)(F)C(F)(F)C(F)(F)C(F)(F)F)nn1,150,150,150,150,150,,10,,10,,,7,7,,
O=c1c2ccccc2nc(-c2c(F)cccc2F)n1Cc1cn(CCC(F)(F)C(F)(F)C(F)(F)C(F)(F)C(F)(F)C(F)(F)C(F)(F)C(F)(F)F)nn1,75,150,150,75,150,,10,9,10,9,,7,7,9,9
